In brackets after ≈: the same amount, converted by molar mass.
Legend:
HeLa [1] = assay: Inhibition of cytopathogenicity of herpes simplex type 1 virus (HSV-1)(KOS) in Hela cell culture.; type: functional, cell-based; conditions: Homo sapiens
HeLa [2] = assay: Concentration required to cause microscopically visible change or disruption in about 50% of Hela cell sheet.; type: functional, cell-based; conditions: Homo sapiens
Summary of the method: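 Uninfected HeLa cell sheets were exposed to a range of compound concentrations and checked microscopically for morphological change. The value is the concentration causing visible change or disruption in about 50% of the cell sheet.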

HeLa [3] = assay: Inhibition of cytopathogenicity of Varicella-Zoster virus(VZV)(YS) in Hela cell culture.; type: functional, cell-based; conditions: Homo sapiens
HeLa [4] = assay: Inhibition of cytopathogenicity of herpes simplex type 2 virus([…] in Hela cell culture; type: functional, cell-based; conditions: Homo sapiens
[5] = Solubility was determined with phosphate buffer (0.10M, 5 mL).; type: physicochemical; conditions: read-out: Solubility in water
Summary of the method: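 Solid compound (70 mg) was agitated in 0.10 M phosphate buffer (5.0 mL) for 20 h. Undissolved solid was filtered off on sintered glass, and the dissolved concentration was determined by UV absorbance.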

MT4 [6] = assay: Concentration required to reduce the number of viable uninfected cells by 50%; type: functional, cell-based; conditions: Homo sapiens
Summary of the method: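 Uninfected MT4 cells were used for the toxicity arm of the anti-HIV-1 cell-protection assay. The value is the concentration reducing the number of viable uninfected cells by 50%. […]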

MT4 [7] = assay: Inhibitory Effect against HIV-1 (IIIB) in MT4 cells; conditions: Homo sapiens
HeLa [8] = assay: Inhibition of cytopathogenicity of Varicella-Zoster virus(VZV)(YS) in Hela cell culture; Not active up to 128 ug/mL.; type: functional, cell-based, Homo sapiens
MT4 [9] = assay: Inhibitory Effect against HIV-1 (IIIB) in MT4 cells; Not active up to 128 ug/mL.; conditions: Homo sapiens
HeLa [10] = assay: Inhibition of cytopathogenicity of herpes simplex type 2 virus([…] in Hela cell culture; Not active up to 128 ug/mL.; type: functional, cell-based, Homo sapiens

| SMILES | IC50 (HeLa [1]; read-out: IC50) [µg/mL] | IC50 (HeLa [2]; read-out: IC50) [µg/mL] | IC50 (HeLa [4]) [µg/mL] | solubility [5] [µg/mL] | IC50 (MT4 [6]) [µg/mL] | IC50 (MT4 [7]) [µg/mL] | other results |
| --- | --- | --- | --- | --- | --- | --- | --- |
| CCOP(=O)(O)CCOCn1cnc2c(N)ncnc21.N | 11.3 | 176 | 13.8 | – | – | – | IC50 (HeLa [3]): 25 µg/mL |
| Nc1ncnc2c1ncn2COCCP(=O)(O)O | 3.98 (≈ 14.6 µM) | 215 (≈ 787 µM) | 5.86 (≈ 21.5 µM) | 13600 (≈ 49900 µM) | – | – | IC50 (HeLa [3]): 16 µg/mL (≈ 58.6 µM) |
| Nc1ncnc2c1ncn2COCCP(=O)(O)O[C@H]1[C@H](O)[C@H](n2cnc3c(N)ncnc32)O[C@@H]1CO | 8.97 (≈ 17.2 µM) | – | 16.3 (≈ 31.2 µM) | 2460 (≈ 4710 µM) | – | – | IC50 (HeLa [8]): Not Active; IC50 (HeLa [2]): 346 µg/mL (≈ 662 µM) |
| Cc1cn([C@H]2C=C[C@@H](CP(=O)(O)O)O2)c(=O)[nH]c1=O | – | – | – | – | 196 (≈ 679 µM) | – | IC50 (MT4 [9]): Not Active |
| Cc1cn([C@H]2C[C@H](C#N)[C@@H](CP(=O)(O)O)O2)c(=O)[nH]c1=O | – | – | – | – | 69.9 (≈ 222 µM) | – | IC50 (MT4 [9]): Not Active |
| Cc1cn([C@H]2CC[C@@H](CP(=O)(O)O)O2)c(=O)[nH]c1=O | – | – | – | – | 128 (≈ 443 µM) | 23.5 (≈ 81 µM) | – |
| Cc1cn([C@H]2C[C@H](N=[N+]=[N-])[C@@H](CP(=O)(O)O)O2)c(N)nc1=O | – | – | – | – | 58.6 (≈ 178 µM) | – | IC50 (MT4 [9]): Not Active |
| Nc1ncnc2c1ncn2COCCP(=O)(O)O.Nc1ncnc2c1ncn2[C@@H]1O[C@H](CO)[C@@H](O)[C@@H]1O | 0.67 | 168 | 1.25 | – | – | – | IC50 (HeLa [3]): 2.86 µg/mL |
| Nc1ncnc2c1ncn2COCCO | 4.43 (≈ 21.2 µM) | 266 (≈ 1270 µM) | 8.26 (≈ 39.5 µM) | 1950 (≈ 9320 µM) | – | – | IC50 (HeLa [3]): 6.5 µg/mL (≈ 31.1 µM) |
| Nc1ncnc2c1ncn2COCCO.Nc1ncnc2c1ncn2COCCP(=O)(O)O | 0.15 | 235 | 0.38 | – | – | – | IC50 (HeLa [3]): 0.18 µg/mL |
| Nc1nc2c(ncn2COCCO)c(=O)[nH]1 [ACYCLOVIR] | 0.1 (≈ 0.444 µM) | 250 (≈ 1110 µM) | 0.23 (≈ 1.02 µM) | – | – | – | – |
| Nc1ncnc2c1ncn2[C@@H]1O[C@H](CO)[C@@H](O)[C@H]1O [ADENOSINE] | – | – | – | 400 (≈ 1500 µM) | – | – | IC50 (HeLa [10]): Not Active; IC50 (HeLa [1]): 10.8 µg/mL (≈ 40.4 µM); IC50 (HeLa [8]): Not Active; IC50 (HeLa [2]): 98.8 µg/mL (≈ 370 µM) |
| Cc1cn([C@H]2C[C@H](N=[N+]=[N-])[C@@H](CO)O2)c(=O)[nH]c1=O [ZIDOVUDINE] | – | – | – | – | 57.3 (≈ 214 µM) | 0.02 (≈ 0.0748 µM) | – |

Further lines, with some results ahead:

| IC50 (HeLa [1]; read-out: IC50) [µg/mL] | IC50 (HeLa [2]; read-out: IC50) [µg/mL] | IC50 (HeLa [4]) [µg/mL] | solubility [5] [µg/mL] | SMILES | IC50 (MT4 [6]) [µg/mL] | IC50 (MT4 [7]) [µg/mL] | other results |
| --- | --- | --- | --- | --- | --- | --- | --- |
| – | – | – | 8920 (≈ 14400 µM) | COC(=O)[C@@H](C)NP(=O)(C[C@H]1O[C@@H](n2cc(C)c(=O)[nH]c2=O)C[C@@H]1F)O[C@H]1C[C@H](n2cc(C)c(=O)[nH]c2=O)O[C@@H]1CO (some centres undefined) | 462 (≈ 748 µM) | 0.5 (≈ 0.81 µM) | – |
| – | – | – | 9200 (≈ 14400 µM) | COC(=O)[C@@H](C)NP(=O)(C[C@H]1O[C@@H](n2cc(C)c(=O)[nH]c2=O)C[C@@H]1N=[N+]=[N-])O[C@H]1C[C@H](n2cc(C)c(=O)[nH]c2=O)O[C@@H]1CO (some centres undefined) | 458 (≈ 714 µM) | 0.76 (≈ 1.19 µM) | – |
| – | – | – | 8790 (≈ 14200 µM) | COC(=O)[C@H](C)NP(=O)(C[C@H]1O[C@@H](n2cc(C)c(=O)[nH]c2=O)C[C@@H]1F)O[C@H]1C[C@H](n2cc(C)c(=O)[nH]c2=O)O[C@@H]1CO (some centres undefined) | 180 (≈ 292 µM) | 0.34 (≈ 0.551 µM) | – |
| – | – | – | 9130 (≈ 14300 µM) | COC(=O)[C@H](C)NP(=O)(C[C@H]1O[C@@H](n2cc(C)c(=O)[nH]c2=O)C[C@@H]1N=[N+]=[N-])O[C@H]1C[C@H](n2cc(C)c(=O)[nH]c2=O)O[C@@H]1CO (some centres undefined) | 200 (≈ 312 µM) | 0.61 (≈ 0.952 µM) | – |
| – | – | – | 3240 (≈ 5830 µM) | Cc1cn([C@H]2C[C@H](N=[N+]=[N-])[C@@H](CP(=O)(O)O[C@H]3C[C@H](n4cc(C)c(=O)[nH]c4=O)O[C@@H]3CO)O2)c(=O)[nH]c1=O | 99.5 (≈ 179 µM) | 1.92 (≈ 3.46 µM) | – |
| – | – | – | 3980 (≈ 7480 µM) | Cc1cn([C@H]2C[C@H](OP(=O)(O)C[C@H]3O[C@@H](n4cc(C)c(=O)[nH]c4=O)C[C@@H]3F)[C@@H](CO)O2)c(=O)[nH]c1=O | 79 (≈ 148 µM) | 3.04 (≈ 5.71 µM) | – |
| 0.38 (≈ 0.625 µM) | 215 (≈ 355 µM) | 0.88 (≈ 1.45 µM) | 8250 (≈ 13600 µM) | COC(=O)C(C)NP(=O)(CCOCn1cnc2c(N)ncnc21)O[C@H]1[C@H](O)[C@H](n2cnc3c(N)ncnc32)O[C@@H]1CO (some centres undefined) | – | – | IC50 (HeLa [3]): 4.82 µg/mL (≈ 7.93 µM) |
| – | – | – | 11200 (≈ 33700 µM) | Cc1cn([C@H]2C[C@H](N=[N+]=[N-])[C@@H](CP(=O)(O)O)O2)c(=O)[nH]c1=O | 115 (≈ 346 µM) | 7.68 (≈ 23.2 µM) | – |
| – | – | – | 12300 (≈ 39800 µM) | Cc1cn([C@H]2C[C@H](F)[C@@H](CP(=O)(O)O)O2)c(=O)[nH]c1=O | 98.7 (≈ 320 µM) | 11.8 (≈ 38.3 µM) | – |
